# Activity calls are given as the source filed them. The rule behind the calls is not given here.
# Experiments:
# [1] = molecular target: T1, Myeloperoxidase (Homo sapiens, UniProt P05164); assay: Inhibition of human PMN leukocytes MPO peroxidation activity using H2O2 as substrate preincubated for 10 mins followed by H2O2 addition and measured for 15 mins by amplex red reagent based assay
# T1 sequence (P05164 whole entry): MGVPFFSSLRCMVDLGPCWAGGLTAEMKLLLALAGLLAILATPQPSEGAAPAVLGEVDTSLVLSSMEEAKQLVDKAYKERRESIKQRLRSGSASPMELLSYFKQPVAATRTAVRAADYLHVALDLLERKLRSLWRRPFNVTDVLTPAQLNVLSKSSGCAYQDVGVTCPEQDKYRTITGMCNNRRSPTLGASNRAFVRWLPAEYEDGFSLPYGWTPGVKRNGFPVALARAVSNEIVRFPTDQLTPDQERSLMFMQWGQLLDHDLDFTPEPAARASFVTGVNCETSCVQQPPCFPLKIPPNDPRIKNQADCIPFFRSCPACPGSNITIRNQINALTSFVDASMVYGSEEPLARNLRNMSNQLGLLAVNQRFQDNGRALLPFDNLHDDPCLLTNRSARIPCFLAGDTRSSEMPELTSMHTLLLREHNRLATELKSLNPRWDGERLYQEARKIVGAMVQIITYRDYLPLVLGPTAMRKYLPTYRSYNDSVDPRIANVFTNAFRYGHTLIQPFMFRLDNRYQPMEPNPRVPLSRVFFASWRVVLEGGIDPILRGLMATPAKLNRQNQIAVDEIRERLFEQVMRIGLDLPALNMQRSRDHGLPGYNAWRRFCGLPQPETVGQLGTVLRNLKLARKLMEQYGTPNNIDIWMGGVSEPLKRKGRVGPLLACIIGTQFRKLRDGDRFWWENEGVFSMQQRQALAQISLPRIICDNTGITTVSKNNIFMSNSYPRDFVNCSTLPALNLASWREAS
# [2] = Protein binding in human plasma; format: ADME, cell-free; conditions: read-out: PPB (converted)
# [3] = Cmax in mouse at 3 mg/kg, po; format: ADME, organism-based; set-up: dose 3 mg/kg, route oral; conditions: in vivo
# [4] = molecular target: T2, Eosinophil peroxidase (Homo sapiens, UniProt P11678); assay: Inhibition of human EPX bromination activity assessed as reduction in H2O2 catalyzed 3-bromo tyrosine formation from tyrosine and potassium bromide preincubated for 10 mins followed by tyrosine/potassium bromide/H2O2 addition measured after 15 mins by RP-UPLC analysis
# T2 sequence (P11678 whole entry): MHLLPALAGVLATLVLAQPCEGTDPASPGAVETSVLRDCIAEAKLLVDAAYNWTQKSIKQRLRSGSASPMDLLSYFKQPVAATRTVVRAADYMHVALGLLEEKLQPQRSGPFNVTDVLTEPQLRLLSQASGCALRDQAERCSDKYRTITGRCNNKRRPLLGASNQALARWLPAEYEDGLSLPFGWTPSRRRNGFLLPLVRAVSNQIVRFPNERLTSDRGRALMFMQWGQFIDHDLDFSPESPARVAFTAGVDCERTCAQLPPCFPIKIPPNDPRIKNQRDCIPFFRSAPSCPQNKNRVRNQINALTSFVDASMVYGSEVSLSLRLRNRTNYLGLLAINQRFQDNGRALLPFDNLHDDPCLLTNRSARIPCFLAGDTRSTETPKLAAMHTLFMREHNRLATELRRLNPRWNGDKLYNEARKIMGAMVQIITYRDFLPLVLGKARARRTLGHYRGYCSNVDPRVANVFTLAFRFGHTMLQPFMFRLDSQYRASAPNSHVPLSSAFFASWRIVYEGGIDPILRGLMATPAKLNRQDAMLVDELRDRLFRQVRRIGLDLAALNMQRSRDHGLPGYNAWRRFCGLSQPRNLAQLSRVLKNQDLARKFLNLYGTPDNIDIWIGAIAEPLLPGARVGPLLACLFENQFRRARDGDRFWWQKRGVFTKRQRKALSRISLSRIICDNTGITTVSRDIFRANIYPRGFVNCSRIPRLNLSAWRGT
# [5] = Half life in pH 1 solution; format: physicochemical
# [6] = Protein binding in mouse plasma; format: ADME, cell-free; conditions: read-out: PPB (converted)
# [7] = molecular target: Lactoperoxidase (Homo sapiens, UniProt P22079); assay: Inhibition of human LPO assessed as reduction in H2O2 catalyzed 3,5-iodo tyrosine formation from 3-iodotyrosine and potassium iodide preincubated for 10 mins followed by tyrosine/potassium bromide/H2O2 addition measured after 15 mins
# [8] = molecular target: T3, Methylated-DNA--protein-cysteine methyltransferase (Homo sapiens, UniProt P16455); assay: Inhibition of recombinant human N-terminal His-tagged MGMT (1 to 207 residues) expressed in Escherichia coli using O-6-benzylguanine as substrate after 30 mins by LC-MS analysis; conditions: 0.5 h
# T3 sequence (P16455 whole entry): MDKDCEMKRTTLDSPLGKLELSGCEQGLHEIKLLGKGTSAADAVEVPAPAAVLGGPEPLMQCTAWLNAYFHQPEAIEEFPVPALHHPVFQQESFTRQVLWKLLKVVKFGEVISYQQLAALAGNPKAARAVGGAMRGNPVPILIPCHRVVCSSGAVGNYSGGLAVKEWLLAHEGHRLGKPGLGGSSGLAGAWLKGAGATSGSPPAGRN
# [9] = molecular target: T1, Myeloperoxidase; assay: Inhibition of human PMN leukocytes MPO chlorination activity using H2O2 as substrate preincubated for 10 mins followed by H2O2 addition and measured for 15 mins in presence of NaCl by aminophenyl fluorescein based assay
# [10] = molecular target: T4, Thyroid peroxidase (Homo sapiens, UniProt P07202); assay: Inhibition of human TPO assessed as reduction in H2O2 catalyzed 3,5-iodo tyrosine formation from 3-iodotyrosine and potassium iodide preincubated for 10 mins followed by tyrosine/potassium bromide/H2O2 addition measured after 15 mins
# T4 sequence (P07202 whole entry): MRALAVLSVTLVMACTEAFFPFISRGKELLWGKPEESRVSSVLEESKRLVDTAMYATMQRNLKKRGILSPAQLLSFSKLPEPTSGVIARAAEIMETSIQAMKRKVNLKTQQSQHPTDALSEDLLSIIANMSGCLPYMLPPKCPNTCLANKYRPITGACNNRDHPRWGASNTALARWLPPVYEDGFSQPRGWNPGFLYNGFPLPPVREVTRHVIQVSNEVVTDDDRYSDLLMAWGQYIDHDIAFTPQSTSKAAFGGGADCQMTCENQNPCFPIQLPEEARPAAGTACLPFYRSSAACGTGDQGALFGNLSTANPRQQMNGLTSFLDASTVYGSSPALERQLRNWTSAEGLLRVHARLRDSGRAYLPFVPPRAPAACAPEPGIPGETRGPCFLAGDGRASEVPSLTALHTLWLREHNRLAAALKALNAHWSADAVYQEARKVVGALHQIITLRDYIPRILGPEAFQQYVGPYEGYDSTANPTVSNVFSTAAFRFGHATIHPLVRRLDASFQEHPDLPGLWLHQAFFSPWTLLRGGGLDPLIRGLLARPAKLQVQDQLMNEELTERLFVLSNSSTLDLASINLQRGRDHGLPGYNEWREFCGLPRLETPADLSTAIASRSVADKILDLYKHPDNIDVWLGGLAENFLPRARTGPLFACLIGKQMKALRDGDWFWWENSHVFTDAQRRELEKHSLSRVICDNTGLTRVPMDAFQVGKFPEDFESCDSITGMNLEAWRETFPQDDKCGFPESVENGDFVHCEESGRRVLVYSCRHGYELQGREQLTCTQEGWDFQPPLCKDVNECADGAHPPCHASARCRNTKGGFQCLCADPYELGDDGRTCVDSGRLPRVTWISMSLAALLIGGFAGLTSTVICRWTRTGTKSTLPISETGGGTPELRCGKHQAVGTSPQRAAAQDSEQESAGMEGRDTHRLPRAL
# [11] = AUC in mouse at 3 mg/kg, po after 8 hrs; format: ADME, organism-based; set-up: dose 3 mg/kg, time < 8 hr, route oral; conditions: in vivo
# [12] = molecular target: Cytochrome P450 3A4 (Homo sapiens, UniProt P08684); assay: Inhibition of CYP3A4 (unknown origin); format: ADME
# [13] = tested on: Mus musculus; assay: In vivo inhibition of PMA-stimulated MPO in human MPO transgenic mouse model of acute inflammation assessed as reduction in hypochlorous acid production in blood at 30 mg/kg, po administered 20 mins prior to PMA stimulation and measured after 2 mins by luminol chemiluminescence assay relative to control; format: functional
# Procedure, shortened: (§1)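 Mice were dosed with test compound, then given PMA 20 minutes later to stimulate MPO through neutrophil degranulation. After 2 minutes, blood samples were treated with luminol. Chemiluminescence was read as MPO-dependent hypochlorous acid production.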
# [14] = Plasma concentration in human MPO transgenic mouse model of PMA-induced acute inflammation at 30 mg/kg, po; format: ADME, organism-based; conditions: in vivo
# [15] = tested on: Mus musculus; assay: In vivo inhibition of PMA-stimulated MPO in human MPO transgenic mouse model of acute inflammation assessed as reduction in hypochlorous acid production in blood administered orally 20 mins prior to PMA stimulation and measured after 2 mins by luminol chemiluminescence assay; format: functional, organism-based; procedure, shortened: as §1
# [16] = tested on: Mus musculus; assay: In vivo inhibition of PMA-stimulated MPO in human MPO transgenic mouse model of acute inflammation assessed as reduction in hypochlorous acid production in blood at 10 mg/kg, po administered 20 mins prior to PMA stimulation and measured after 2 mins by luminol chemiluminescence assay relative to control; format: functional; procedure, shortened: as §1
# [17] = Plasma concentration in human MPO transgenic mouse model of PMA-induced acute inflammation at 10 mg/kg, po; format: ADME, organism-based; conditions: in vivo
# [18] = tested on: Mus musculus; assay: In vivo inhibition of […] in mouse model of acute inflammation at 10 to 30 mg/kg, po; format: functional, organism-based
# Cytochrome P450 3A4, sequence (P08684 whole entry): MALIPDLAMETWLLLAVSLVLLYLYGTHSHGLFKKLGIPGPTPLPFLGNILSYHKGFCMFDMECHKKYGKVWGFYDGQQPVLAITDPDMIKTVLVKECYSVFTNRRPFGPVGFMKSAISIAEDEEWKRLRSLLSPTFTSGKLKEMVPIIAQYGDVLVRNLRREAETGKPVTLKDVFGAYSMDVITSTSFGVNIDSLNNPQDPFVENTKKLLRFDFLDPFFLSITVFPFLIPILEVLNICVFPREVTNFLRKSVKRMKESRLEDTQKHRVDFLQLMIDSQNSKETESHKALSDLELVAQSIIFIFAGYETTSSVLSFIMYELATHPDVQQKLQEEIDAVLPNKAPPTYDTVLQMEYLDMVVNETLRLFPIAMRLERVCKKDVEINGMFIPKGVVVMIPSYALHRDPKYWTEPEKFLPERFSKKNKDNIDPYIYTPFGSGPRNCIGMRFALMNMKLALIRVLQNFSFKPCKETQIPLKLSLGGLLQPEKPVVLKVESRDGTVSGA
# Lactoperoxidase, sequence (P22079 whole entry, the tested form may be a part): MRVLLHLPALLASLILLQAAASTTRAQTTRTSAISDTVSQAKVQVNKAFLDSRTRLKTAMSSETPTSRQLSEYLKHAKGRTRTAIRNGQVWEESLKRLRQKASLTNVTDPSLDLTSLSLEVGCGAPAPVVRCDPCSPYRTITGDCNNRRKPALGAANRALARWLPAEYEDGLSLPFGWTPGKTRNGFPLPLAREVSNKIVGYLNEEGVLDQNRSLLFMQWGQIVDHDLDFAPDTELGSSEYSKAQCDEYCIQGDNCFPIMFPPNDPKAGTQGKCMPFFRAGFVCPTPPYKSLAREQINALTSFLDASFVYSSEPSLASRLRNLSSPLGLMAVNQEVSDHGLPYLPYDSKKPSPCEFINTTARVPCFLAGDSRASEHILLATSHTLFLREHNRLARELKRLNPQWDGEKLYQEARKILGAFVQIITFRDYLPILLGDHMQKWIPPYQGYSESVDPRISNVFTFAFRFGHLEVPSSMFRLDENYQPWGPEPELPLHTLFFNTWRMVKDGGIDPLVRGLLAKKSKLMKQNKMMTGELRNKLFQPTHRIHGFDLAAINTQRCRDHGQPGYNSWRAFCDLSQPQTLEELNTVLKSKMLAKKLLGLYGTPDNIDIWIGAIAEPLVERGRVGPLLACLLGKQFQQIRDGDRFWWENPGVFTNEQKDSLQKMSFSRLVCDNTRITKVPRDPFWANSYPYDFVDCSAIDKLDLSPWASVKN
smiles,measurement,setting,value
Nc1cc(OCc2cccc(Cl)c2)c2nn[nH]c2n1,IC50,[1],21 nM
CS(=O)(=O)c1ccccc1COc1cc(N)nc2[nH]nnc12,IC50,[1],720 nM
Nc1cc(OCc2ccc(Cl)cc2)c2nn[nH]c2n1,IC50,[1],26 nM
Nc1cc(OCc2ccccc2-n2cccn2)c2nn[nH]c2n1,IC50,[1],26 nM
Nc1cc(SCc2c(Cl)cccc2Cl)c2nn[nH]c2n1,IC50,[1],4.6 nM
Nc1nc(OCc2ccccc2)c2[nH]nnc2n1,fraction unbound,[2],0.006
same,Cmax,[3],31 µM
same,IC50,[4],17 nM
same,half-life,[5],2.8 h
same,fraction unbound,[6],0.127
same,IC50,[7],> 100000 nM
same,inhibition (INH),[8],Active
same,IC50,[9],110 to 190 nM
same,IC50,[10],42000 nM
same,AUC at 8 h,[11],22 µM·h
Nc1cc(OCc2ccccc2)c2nn[nH]c2n1,half-life,[5],> 100 h
same,inhibition (INH),[8],Active
same,IC50,[1],36 nM
same,IC50,[9],50 nM
same,AUC at 8 h,[11],11 µM·h
Nc1cc(OCc2nn(-c3ccccc3)nc2CO)c2nn[nH]c2n1,IC50,[1],250 nM
Nc1cc(OCc2c(Cl)cccc2Cl)c2nn[nH]c2n1,IC50,[1],6.7 nM
Cc1nn(-c2ccccc2)nc1COc1cc(N)nc2[nH]nnc12,IC50,[12],370 nM
same,IC50,[1],27 nM
Nc1cc(OCc2ccccc2Cl)c2nn[nH]c2n1,IC50,[1],26 nM
Nc1cc(OCc2ncc(-c3ccccc3)o2)c2nn[nH]c2n1,IC50,[1],290 nM
Nc1cc(OCc2nn(-c3ccccc3)nc2C(F)F)c2nn[nH]c2n1,IC50,[1],12 nM
Cn1cc(-c2cccc(COc3cc(N)nc4[nH]nnc34)c2)cn1,IC50,[1],78 nM
Nc1cc(OCc2ccccc2F)c2nn[nH]c2n1,IC50,[1],30 nM
Nc1cc(SCc2ccccc2F)c2nn[nH]c2n1,inhibition in vivo at 30 mg/kg,[13],74%
same,concentration,[14],70 µM
same,inhibition,[15],Dose-dependent effect
same,fraction unbound,[2],0.02
same,Cmax,[3],17 µM
same,IC50,[4],22 nM
same,fraction unbound,[6],0.192
same,inhibition in vivo at 10 mg/kg,[16],50%
same,IC50,[7],> 8000 nM
same,concentration,[17],21 µM
same,IC50,[1],8.7 nM
same,IC50,[9],6.8 nM
same,inhibition,[18],Active
same,IC50,[10],4000 nM
same,AUC at 8 h,[11],18 µM·h
Cn1ccc(-c2cccc(COc3cc(N)nc4[nH]nnc34)c2)n1,IC50,[1],21 nM
Nc1cc(SCc2nn(-c3ccccc3)nc2C(F)F)c2nn[nH]c2n1,IC50,[1],8.5 nM
Cc1c(COc2cc(N)nc3[nH]nnc23)cccc1-c1cccc(F)c1,IC50,[1],23 nM
Nc1cc(OCc2cccc(-c3cccc(F)c3)c2)c2nn[nH]c2n1,IC50,[1],21 nM
Cc1c(COc2cc(N)nc3[nH]nnc23)cccc1-c1ccn(C)n1,IC50,[12],1500 nM
same,IC50,[1],26 nM
Nc1cc(OCc2cn(-c3ccccc3)nn2)c2nn[nH]c2n1,IC50,[1],400 nM
Nc1cc(OCc2cccc(-c3ccccc3F)c2)c2nn[nH]c2n1,IC50,[1],160 nM
Nc1cc(OCc2cc(-c3cccc(F)c3)ccc2Cl)c2nn[nH]c2n1,IC50,[12],60 nM
same,IC50,[1],24 nM

# Source: ChEMBL document CHEMBL4325921, “Potent Triazolopyridine Myeloperoxidase Inhibitors” (ACS Med Chem Lett, 2018)
